Shown are actives, neighbours in structure and some others; about 1.7% of the full set was active somewhere.
eIF4H inh = human eIF4H binding inhibitors, primary screen, translation initiation inhibitor project, biochemical, uHTS, fluorescence polarization. eIF4H fluorescence polarization binding assay. inhibition, % at 35 µM. 290,000 tested, 0.94% active. AID 2012, 2009;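 also: calls also rest on retests at 20 µM and on dose response follow-up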
PABP polyA inh = PABP poly(A) RNA binding inhibitors, primary screen, biochemical, fluorescence polarization, uHTS. Polyadenylate-binding protein 1 (Homo sapiens), P11940. inhibition, % at 35 µM. 290,000 tested, 1% active. AID 2014, 2009;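 also: calls also rest on retests at 20 µM and on dose response follow-up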
PABP1 MLLE inh = inhibitors of PABP1 MLLE–PAM2 peptide binding, primary screen, biochemical, fluorescence polarization, FITC-PAM2, GST-MLLE | inhibition, % at 20 µM | 360,000 tested, 0.36% active; in the data active = inhibition above about 35%, passing the limit was not always enough
MT1-MMP act inh = blockers of MT1-MMP proenzyme processing, primary screen, HT1080 RFP-PRO-GFP cells, GFP/RFP fluorescence; Matrix metalloproteinase-14 (Homo sapiens), P50281; GFP/RFP ratio fluorescence, overnight; percent of plate control window, DMSO zero; GFP/RFP ratio change, % at 20 µM; 360,000 tested, 0.061% active;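 active = GFP/RFP ratio change of at least 30% with cell ATP level not reduced by more than half and red fluorescence within 50% of control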
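Assay system – RFP-PRO-GFP reporter HT1080 cells · Compound dosing – single dose of 20 µM compound, 1% DMSO final · Incubation – overnight compound exposure at 37 °C · Measure – GFP/RFP fluorescence ratio · Benchmarks – DMSO wells and RFP-L50D-GFP cells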
SKN-1 inh = suppressors of acrylamide-induced Pgst-4::GFP reporter in worms, primary screen, SKN-1 inhibitor project, whole organism, uHTS, GFP/RFP fluorescence ratio, strain VP596. C. elegans VP596 Pgst-4::GFP/RFP ratio, 24 h. inhibition, % at 21.8 µM. 360,000 tested, 0.49% active. AID 624304, 2012;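 active = interference check ratio from 0.5 to 1.5 plus GFP to RFP signal ratio inhibition reaching or exceeding a fixed threshold, cut at about 30% in these data, passing the limit was not always enough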
Numbers stand for hits. Unless noted, no rule for the calls is given here.

`COCCNc1nc(-c2ccc(OC)cc2C)c2sc(-c3ccccc3)cc2n1` gave PABP1 MLLE inh inactive, MT1-MMP act inh inactive and SKN-1 inh inactive.
COc1ccccc1N1CCN(C2CCCN(C(=O)CCC(C)=O)C2)CC1 (stereo not given) was read as eIF4H inh inactive, PABP polyA inh inactive, PABP1 MLLE inh inactive, MT1-MMP act inh inactive and SKN-1 inh inactive.
`CN(C)S(=O)(=O)c1cccc(C(=O)Nc2cc3c(cc2C(=O)O)OCCCO3)c1` gave eIF4H inh inactive, PABP polyA inh inactive, PABP1 MLLE inh inactive, MT1-MMP act inh inactive and SKN-1 inh inactive.
For COc1ccc(NC(=O)c2cccs2)cc1NC(=O)c1ccco1 the results were eIF4H inh inactive, PABP polyA inh inactive, PABP1 MLLE inh inactive, MT1-MMP act inh inactive and SKN-1 inh inactive.
CC(=O)c1ccc2cccc3c2c1N=CN3C was read as eIF4H inh 72, PABP polyA inh inactive, PABP1 MLLE inh inactive, MT1-MMP act inh inactive and SKN-1 inh inactive.
Screening O=c1cc(CSc2n[nH]c(-c3ccncc3)n2)nc2sccn12 returned eIF4H inh 63, PABP polyA inh inactive, PABP1 MLLE inh inactive, MT1-MMP act inh inactive and SKN-1 inh inactive.
`CC[n+]1ccccc1/C=C/c1ccc(N(C)C)cc1` gave eIF4H inh inactive, PABP polyA inh inactive, PABP1 MLLE inh inactive, MT1-MMP act inh inactive and SKN-1 inh 41.
For S=c1[nH]nc(COc2ccccc2)n1/N=C/C=C/c1ccco1 the results were eIF4H inh 81, PABP polyA inh 68, PABP1 MLLE inh inactive, MT1-MMP act inh inactive and SKN-1 inh inactive.
For CCCN(C(=O)c1cc2c(s1)CCC2)c1c(N)n(Cc2ccccc2)c(=O)[nH]c1=O the results were eIF4H inh 96, PABP polyA inh 55, PABP1 MLLE inh inactive, MT1-MMP act inh inactive and SKN-1 inh inactive.
COc1cc(/C=C/C(=O)N2C(=O)c3cccc(N)c3C2=O)cc(OC)c1OC was read as eIF4H inh inactive, PABP polyA inh inactive, PABP1 MLLE inh inactive, MT1-MMP act inh inactive and SKN-1 inh inactive.
Screening N#C/C(=C/c1ccco1)c1nc2ccccc2s1 returned eIF4H inh inconclusive, PABP polyA inh inactive, PABP1 MLLE inh inactive, MT1-MMP act inh inactive and SKN-1 inh 86.
Screening CN1CCc2nc(NC(=O)c3cccc(OC(F)F)c3)sc2C1 returned eIF4H inh 73.9, PABP polyA inh 83.1, PABP1 MLLE inh inactive, MT1-MMP act inh inactive and SKN-1 inh inactive.
NC(=O)CC(NC(=O)Cc1cccc2ccccc12)c1ccc(N2CCC(N3CCCCC3)CC2)c([N+](=O)[O-])c1 (stereo not given) was read as eIF4H inh inactive, PABP polyA inh inactive, PABP1 MLLE inh inactive, MT1-MMP act inh inactive and SKN-1 inh 46.
For Cc1cccc(C)c1N1C(=O)[C@@H]2C(c3ccccc3Cl)=NO[C@@H]2C1=O the results were eIF4H inh inactive, PABP polyA inh inactive, PABP1 MLLE inh inactive, MT1-MMP act inh inactive and SKN-1 inh inactive.
For C=CCN(C(=O)c1csnn1)C(C(=O)NC1CCCC1)c1ccccc1 (stereo not given) the results were eIF4H inh inactive, PABP polyA inh inactive, PABP1 MLLE inh inactive, MT1-MMP act inh inactive and SKN-1 inh inactive.
`NC(=O)c1ccc(N2CCC(C(N)=O)CC2)c([N+](=O)[O-])c1` gave eIF4H inh 93, PABP polyA inh 68, PABP1 MLLE inh inactive, MT1-MMP act inh inactive and SKN-1 inh inactive.
CCC(CC)C(=O)Nc1cc([N+](=O)[O-])ccc1Cl was read as eIF4H inh inactive, PABP polyA inh 68, PABP1 MLLE inh inactive, MT1-MMP act inh inactive and SKN-1 inh inactive.
For Cn1c(=O)c2c([nH]c(=O)n2C)n(Cc2ccccc2)c1=O the results were PABP1 MLLE inh inactive, MT1-MMP act inh inactive and SKN-1 inh inactive.
For O=C(NC(=S)Nc1cccc2cnccc12)c1ccccc1 the results were eIF4H inh inactive, PABP polyA inh inactive, PABP1 MLLE inh inactive, MT1-MMP act inh inactive and SKN-1 inh inactive.
For c1ccc(-c2ccc(-c3nc(-c4ccccn4)no3)cc2)cc1 the results were eIF4H inh inactive, PABP polyA inh inactive, PABP1 MLLE inh inactive, MT1-MMP act inh inactive and SKN-1 inh 63.
O=Cc1cccc(OC(=O)/C=C/c2ccco2)c1 was read as eIF4H inh 89, PABP polyA inh 70, PABP1 MLLE inh inactive, MT1-MMP act inh inactive and SKN-1 inh inactive.
C=CCN1C(=O)C(=O)N(Cc2nc3ccccc3s2)C1=O was read as eIF4H inh inactive, PABP polyA inh inactive, PABP1 MLLE inh inactive, MT1-MMP act inh inactive and SKN-1 inh 48.
`Cc1cc(C)cc(-n2cccc2/C=C2/C(=N)N3C(=NC2=O)SN=C3S(C)(=O)=O)c1` gave eIF4H inh 28.9, PABP polyA inh 79.2, PABP1 MLLE inh inactive, MT1-MMP act inh inactive and SKN-1 inh inactive.
Screening COC/C=C/C1=CC2=CC(=O)C(C)(OC(=O)c3cnc4ccccc4n3)C(=O)C2=CN1CC1CC1 (stereo not given) returned PABP1 MLLE inh inactive, MT1-MMP act inh inactive and SKN-1 inh inactive.
`COc1ccc(-n2c(C(C)n3nc(C)c([N+](=O)[O-])c3C)n[nH]c2=S)cc1` (stereo not given) gave eIF4H inh inactive, PABP polyA inh inactive, PABP1 MLLE inh inactive, MT1-MMP act inh inactive and SKN-1 inh inactive.
Cn1c(=O)c2c(nc(CN3CCN(C(c4ccccc4)c4ccccc4)CC3)n2CCCO)n(C)c1=O was read as eIF4H inh inactive, PABP polyA inh inactive, PABP1 MLLE inh inactive, MT1-MMP act inh inactive and SKN-1 inh inactive.
CC1(C)c2ccccc2N2CC(=O)NC21/C=C/c1ccco1 (stereo not given) was read as eIF4H inh inactive, PABP polyA inh inactive, PABP1 MLLE inh inactive, MT1-MMP act inh inactive and SKN-1 inh inactive.
CC(C)N1CCN(S(=O)(=O)c2ccccc2)c2ccccc21 was read as PABP1 MLLE inh inactive, MT1-MMP act inh inactive and SKN-1 inh inactive.
`O=C(NCCO)c1ccc2nc(-c3ccco3)c(-c3ccco3)nc2c1` gave eIF4H inh 87, PABP polyA inh 92, PABP1 MLLE inh 40, MT1-MMP act inh inactive and SKN-1 inh inactive.
Screening C=CCN1C(=O)/C(=C\c2ccc(OC(=O)c3ccco3)c(OC)c2)SC1=S returned eIF4H inh inactive, PABP polyA inh inactive, PABP1 MLLE inh inactive, MT1-MMP act inh inactive and SKN-1 inh inactive.
O=C(Nc1ccc2c(c1)Cc1ccccc1-2)c1ccco1 was read as eIF4H inh inactive, PABP polyA inh inactive, PABP1 MLLE inh inactive, MT1-MMP act inh inactive and SKN-1 inh 72.
O=C(CC[C@H]1O[C@@H](n2cnc3c(NC(=O)c4ccccc4)ncnc32)[C@H](O)[C@@H]1O)N[C@@H](CO)Cc1c[nH]c2ccccc12 was read as PABP1 MLLE inh inactive, MT1-MMP act inh inactive and SKN-1 inh inactive.

Bioassay records (PubChem BioAssay)
